Converted amounts (≈) assume the structure as drawn.
What was measured:
Staphylococcus aureus [1] = test: Antibacterial activity against methicillin-resistant Staphylococcus aureus SAU1009; assay type: functional
Outline: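 MIC against MRSA strain SAU1009.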

Staphylococcus aureus [2] = test: Antibacterial activity against Staphylococcus aureus in po dosed mouse septicemia model; assay type: functional
[3] = target: T1, Amine oxidase [flavin-containing] A (Homo sapiens, UniProt P21397); test: Inhibition of human recombinant MAO-A expressed in yeast after 1 hr by luciferin-based luminescence assay
T1 sequence (P21397 whole entry): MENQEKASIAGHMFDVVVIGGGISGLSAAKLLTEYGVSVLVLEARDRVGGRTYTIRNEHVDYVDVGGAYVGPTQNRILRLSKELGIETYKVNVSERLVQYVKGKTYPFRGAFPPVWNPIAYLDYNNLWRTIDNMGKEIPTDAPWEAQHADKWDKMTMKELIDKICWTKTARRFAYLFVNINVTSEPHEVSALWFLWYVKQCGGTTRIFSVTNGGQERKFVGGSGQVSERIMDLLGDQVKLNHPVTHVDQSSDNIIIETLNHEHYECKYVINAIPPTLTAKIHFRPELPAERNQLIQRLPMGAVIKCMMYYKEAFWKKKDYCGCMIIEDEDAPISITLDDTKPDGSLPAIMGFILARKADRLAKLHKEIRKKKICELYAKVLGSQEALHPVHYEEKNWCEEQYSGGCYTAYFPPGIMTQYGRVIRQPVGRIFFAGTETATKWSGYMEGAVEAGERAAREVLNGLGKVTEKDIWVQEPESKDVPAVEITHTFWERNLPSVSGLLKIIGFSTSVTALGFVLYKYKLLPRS

Staphylococcus aureus [4] = test: Antibacterial activity against Staphylococcus aureus by agar dilution method; assay type: functional
Outline: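 MIC determined by agar dilution across S. aureus/MRSA isolates; MIC90 is the concentration inhibiting 90% of strains tested.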

Structure (SMILES) | MIC (Staphylococcus aureus [1]) [µg/mL] | ED50 (Staphylococcus aureus [2]) [mg/kg] | IC50 [3] [µM] | MIC90 (Staphylococcus aureus [4]) [µg/mL]
COC(=O)NC[C@H]1CN(c2cc(F)c(N3C=CC(=O)CC3)c(F)c2F)C(=O)O1 | 2 (≈ 5.01 µM) | 6.3 | 61.1 | –
O=C1C=CN(c2c(F)cc(N3C[C@H](Cn4ccnn4)OC3=O)c(F)c2F)CC1 | 1 (≈ 2.54 µM) | 10 | > 254 | –
O=C1C=CN(c2ccc(N3C[C@H](COc4ccon4)OC3=O)c(F)c2F)CC1 | 4 (≈ 10.2 µM) | > 20 | – | –
CC(=O)NC[C@H]1CN(c2cc(F)c(N3CCOCC3)c(F)c2F)C(=O)O1 | – | – | – | 4 (≈ 10.7 µM)
